From ChEMBL document CHEMBL3244174, “Synthesis and biological activity of some new furan quaternary salts” (J Med Chem, 1977)
The source made the active and inactive calls. The rule behind the calls is not given here.

Assays:
Rodentolepis nana = assay: Anthelmintic activity against viable ova stage of Hymenolepis nana infected in rat assessed as decrease in intestinal worm load at 250 mg/kg, po measured on day 3; assay type: functional, organism-based; parameters: dose 250 mg/kg
Outline: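 Young male rats (25–30 g, University of Freiburg strain) infected with 200 viable ova, then given a single 250 mg/kg oral dose. Worms from each rat's small intestine collected and scored on day 3. A mean score of 0–10% of control taken as active.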

Pseudomonas aeruginosa = assay: Antibacterial activity against Pseudomonas aeruginosa ATCC 10145 assessed as growth inhibition after 24 hrs by dilution tube method; assay type: functional; settings: ATCC 10145, 24 h
Outline: (§1)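 Broth tube dilution in Tryptone Soya Broth, duplicate tubes at each concentration. MIC (μg/ml) was the highest dilution preventing visible growth. Nitrofurantoin run under the same conditions.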

Staphylococcus aureus = assay: Antibacterial activity against Staphylococcus aureus ATCC 6538 assessed as growth inhibition after 24 hrs by dilution tube method; assay type: functional; settings: ATCC 6538, 24 h; outline: as §1
[1] = system: Nippostrongylus brasiliensis; assay: Anthelmintic activity against larvae stage of Nippostrongylus brasiliensis infected in rat assessed as decrease in worm load at 250 mg/kg, po administered on day 8 post infection; assay type: functional, organism-based; parameters: dose 250 mg/kg
Outline: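 Young male rats (25–30 g, University of Freiburg strain), 3 per compound, infected with 500 infective larvae; single 250 mg/kg oral dose on day 8. Worm loads of treated and control groups compared; 90% deparasitization taken as active. Whitlock–Bliss technique as modified by Steward.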

Klebsiella pneumoniae = assay: Antibacterial activity against Klebsiella pneumoniae ATCC 10031 assessed as growth inhibition after 24 hrs by dilution tube method; assay type: functional; settings: ATCC 10031, 24 h; outline: as §1
Candida albicans = assay: Antifungal activity against Candida albicans SKF 2270 assessed as growth inhibition by agar dilution method; assay type: functional
Histoplasma capsulatum = assay: Antifungal activity against Histoplasma capsulatum RNSH Hi-70 1/2 assessed as growth inhibition by agar dilution method; assay type: functional
Nannizzia gypsea = assay: Antifungal activity against Microsporum gypseum 153 CSTM assessed as growth inhibition by agar dilution method; assay type: functional
[2] = system: Agrobacterium tumefaciens; assay: Antibacterial activity against Agrobacterium tumefaciens NRRL B-36 assessed as growth inhibition after 24 hrs by dilution tube method; assay type: functional; settings: NRRL B-36, 24 h; outline: as §1
[3] = system: Trichophyton mentagrophytes; assay: Antifungal activity against Trichophyton mentagrophytes A-280 USPHS assessed as growth inhibition by agar dilution method; assay type: functional
[4] = system: Mycobacterium tuberculosis; assay: Antibacterial activity against Mycobacterium tuberculosis H37Rv assessed as growth inhibition by serial dilution method; assay type: functional
Outline: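 M. tuberculosis H37Rv maintained on Lowenstein–Jensen medium; tested in Youman's medium by serial dilution.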

[5] = Acute toxicity in ip dosed mouse; assay type: organism-based; settings: in vivo
Outline: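 Mice dosed intraperitoneally; LD50 determined.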

Trichophyton rubrum = assay: Antifungal activity against Trichophyton rubrum 252 CSTM assessed as growth inhibition by agar dilution method; assay type: functional
Salmonella typhi = assay: Antibacterial activity against Salmonella typhi 115 assessed as growth inhibition after 24 hrs by dilution tube method; assay type: functional, Salmonella enterica subsp. enterica serovar Typhi; settings: Salmonella enterica, 115, 24 h
Outline: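 Dilution tube method in Tryptone Soya Broth; MIC (μg/ml) taken as highest dilution preventing visible growth; duplicates at every concentration; nitrofurantoin reference run under same conditions.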

Enterococcus faecalis = assay: Antibacterial activity against Streptococcus faecalis ATCC 10541 assessed as growth inhibition after 24 hrs by dilution tube method; assay type: functional; settings: ATCC 10541, 24 h; outline: as §1
Escherichia coli = assay: Antibacterial activity against Escherichia coli 114 assessed as growth inhibition after 24 hrs by dilution tube method; assay type: functional; settings: Escherichia coli, 114, 24 h; outline: as §1
Microsporum canis = assay: Antifungal activity against Microsporum canis VM-200 USPHS assessed as growth inhibition by agar dilution method; assay type: functional
Cryptococcus neoformans = assay: Antifungal activity against Cryptococcus neoformans 103 assessed as growth inhibition by agar dilution method; assay type: functional

C[N+](C)(CCCCCCOc1c(Br)cc(Br)cc1Br)Cc1ccc(Br)o1.[Br-]
Activity (Rodentolepis nana): inactive
MIC (Pseudomonas aeruginosa): 1.5 mg/L
MIC (Staphylococcus aureus): 2 mg/L
Activity [1]: inactive
MIC (Klebsiella pneumoniae): 1.5 mg/L
MIC (Candida albicans): > 200 mg/L
MIC (Histoplasma capsulatum): 25 mg/L
MIC (Nannizzia gypsea): > 200 mg/L
MIC [2]: 7.5 mg/L
MIC [3]: > 200 mg/L
MIC [4]: 10 mg/L
LD50 [5]: 25 mg/kg
MIC (Trichophyton rubrum): > 200 mg/L
MIC (Salmonella typhi): 50 mg/L
MIC (Enterococcus faecalis): 5 mg/L
MIC (Escherichia coli): 100 mg/L
MIC (Microsporum canis): 100 mg/L
MIC (Cryptococcus neoformans): 25 mg/L

C[N+](C)(CCCCCCOc1c(Br)cc(Br)cc1Br)Cc1ccc([N+](=O)[O-])o1.[Br-]
Activity (Rodentolepis nana): inactive
MIC (Pseudomonas aeruginosa): 2.5 mg/L
MIC (Staphylococcus aureus): 10 mg/L
Activity [1]: inactive
MIC (Klebsiella pneumoniae): 5 mg/L
MIC (Candida albicans): > 200 mg/L
MIC (Histoplasma capsulatum): 25 mg/L
MIC (Nannizzia gypsea): 100 mg/L
MIC [2]: 25 mg/L
MIC [3]: > 200 mg/L
MIC [4]: 10 mg/L
LD50 [5]: 75 mg/kg
MIC (Trichophyton rubrum): 100 mg/L
MIC (Salmonella typhi): 100 mg/L
MIC (Enterococcus faecalis): 25 mg/L
MIC (Escherichia coli): 200 mg/L
MIC (Microsporum canis): 100 mg/L
MIC (Cryptococcus neoformans): 100 mg/L

Cc1cc(OCCCCC[N+](C)(C)Cc2ccc(Br)o2)c(C(C)C)cc1Cl.[Br-]
Activity (Rodentolepis nana): inactive
MIC (Pseudomonas aeruginosa): 2.5 mg/L
MIC (Staphylococcus aureus): 2.5 mg/L
Activity [1]: inactive
MIC (Klebsiella pneumoniae): 2.5 mg/L
MIC (Candida albicans): > 200 mg/L
MIC (Histoplasma capsulatum): 100 mg/L
MIC (Nannizzia gypsea): > 200 mg/L
MIC [2]: 10 mg/L
MIC [3]: 100 mg/L
MIC [4]: 10 mg/L
LD50 [5]: 37.5 mg/kg
MIC (Trichophyton rubrum): > 200 mg/L
MIC (Salmonella typhi): 50 mg/L
MIC (Enterococcus faecalis): 5 mg/L
MIC (Escherichia coli): 100 mg/L
MIC (Microsporum canis): 100 mg/L
MIC (Cryptococcus neoformans): 10 mg/L

C[N+](C)(CCCCCOc1c(Br)cc(Br)cc1Br)Cc1ccc(Br)o1.[Br-]
Activity (Rodentolepis nana): inactive
MIC (Pseudomonas aeruginosa): 2 mg/L
MIC (Staphylococcus aureus): 2 mg/L
Activity [1]: inactive
MIC (Klebsiella pneumoniae): 1.5 mg/L
MIC (Candida albicans): > 200 mg/L
MIC (Histoplasma capsulatum): 100 mg/L
MIC (Nannizzia gypsea): > 200 mg/L
MIC [2]: 25 mg/L
MIC [3]: > 200 mg/L
MIC [4]: 10 mg/L
LD50 [5]: 25 mg/kg
MIC (Trichophyton rubrum): > 200 mg/L
MIC (Salmonella typhi): 50 mg/L
MIC (Enterococcus faecalis): 7.5 mg/L
MIC (Escherichia coli): 100 mg/L
MIC (Microsporum canis): > 200 mg/L
MIC (Cryptococcus neoformans): 25 mg/L

Cc1cc(OCCCC[N+](C)(C)Cc2ccc(Br)o2)c(C(C)C)cc1Cl.[Br-]
Activity (Rodentolepis nana): inactive
MIC (Pseudomonas aeruginosa): 2.5 mg/L
MIC (Staphylococcus aureus): 2.5 mg/L
Activity [1]: inactive
MIC (Klebsiella pneumoniae): 2.5 mg/L
MIC (Candida albicans): 50 mg/L
MIC (Histoplasma capsulatum): > 200 mg/L
MIC (Nannizzia gypsea): 50 mg/L
MIC [2]: 25 mg/L
MIC [3]: 50 mg/L
MIC [4]: 7.5 mg/L
LD50 [5]: 25 mg/kg
MIC (Trichophyton rubrum): > 200 mg/L
MIC (Salmonella typhi): > 200 mg/L
MIC (Enterococcus faecalis): 7.5 mg/L
MIC (Escherichia coli): > 200 mg/L
MIC (Microsporum canis): 75 mg/L
MIC (Cryptococcus neoformans): 25 mg/L

Cc1cc(OCCCCCCCC[N+](C)(C)Cc2ccc([N+](=O)[O-])o2)c(C(C)C)cc1Cl.[Br-]
MIC (Pseudomonas aeruginosa): 1 mg/L
MIC (Staphylococcus aureus): 2 mg/L
MIC (Klebsiella pneumoniae): 2 mg/L
MIC (Candida albicans): > 200 mg/L
MIC (Histoplasma capsulatum): > 200 mg/L
MIC (Nannizzia gypsea): > 200 mg/L
MIC [2]: 4 mg/L
MIC [3]: > 200 mg/L
MIC [4]: 7.5 mg/L
MIC (Trichophyton rubrum): > 200 mg/L
MIC (Salmonella typhi): > 200 mg/L
MIC (Enterococcus faecalis): 3 mg/L
MIC (Escherichia coli): > 200 mg/L
MIC (Microsporum canis): > 200 mg/L
MIC (Cryptococcus neoformans): 4 mg/L

C[N+](C)(CCCCCCOc1c(Br)cc(Br)cc1Br)Cc1ccco1.[Br-]
MIC (Pseudomonas aeruginosa): 5 mg/L
MIC (Staphylococcus aureus): 25 mg/L
MIC (Klebsiella pneumoniae): 7.5 mg/L
MIC (Candida albicans): 50 mg/L
MIC (Histoplasma capsulatum): 50 mg/L
MIC (Nannizzia gypsea): 100 mg/L
MIC [2]: 50 mg/L
MIC [3]: 100 mg/L
MIC [4]: 25 mg/L
MIC (Trichophyton rubrum): 100 mg/L
MIC (Salmonella typhi): > 200 mg/L
MIC (Enterococcus faecalis): 25 mg/L
MIC (Escherichia coli): > 200 mg/L
MIC (Microsporum canis): 100 mg/L
MIC (Cryptococcus neoformans): 25 mg/L

C[N+](C)(CCCOc1c(Br)cc(Br)cc1Br)Cc1ccc([N+](=O)[O-])o1.[Br-]
MIC (Pseudomonas aeruginosa): 25 mg/L
MIC (Staphylococcus aureus): 50 mg/L
MIC (Klebsiella pneumoniae): 25 mg/L
MIC (Candida albicans): > 200 mg/L
MIC (Histoplasma capsulatum): 200 mg/L
MIC (Nannizzia gypsea): > 200 mg/L
MIC [2]: 100 mg/L
MIC [3]: > 200 mg/L
MIC [4]: 50 mg/L
MIC (Trichophyton rubrum): > 200 mg/L
MIC (Salmonella typhi): > 200 mg/L
MIC (Enterococcus faecalis): 200 mg/L
MIC (Escherichia coli): > 200 mg/L
MIC (Microsporum canis): > 200 mg/L
MIC (Cryptococcus neoformans): 200 mg/L

Cc1ccc(C[N+](C)(C)CCCCCOc2c(Br)cc(Br)cc2Br)o1.[Br-]
MIC (Pseudomonas aeruginosa): 5 mg/L
MIC (Staphylococcus aureus): 7.5 mg/L
MIC (Klebsiella pneumoniae): 5 mg/L
MIC (Candida albicans): > 200 mg/L
MIC (Histoplasma capsulatum): 100 mg/L
MIC (Nannizzia gypsea): > 200 mg/L
MIC [2]: 25 mg/L
MIC [3]: > 200 mg/L
MIC [4]: 5 mg/L
MIC (Trichophyton rubrum): > 200 mg/L
MIC (Salmonella typhi): 100 mg/L
MIC (Enterococcus faecalis): 25 mg/L
MIC (Escherichia coli): > 200 mg/L
MIC (Microsporum canis): > 200 mg/L
MIC (Cryptococcus neoformans): 25 mg/L

Cc1cc(OCCCCCCCCCCCC[N+](C)(C)Cc2ccc([N+](=O)[O-])o2)c(C(C)C)cc1Cl.Cc1ccc(S(=O)(=O)[O-])cc1
MIC (Pseudomonas aeruginosa): 50 mg/L
MIC (Staphylococcus aureus): 200 mg/L
MIC (Klebsiella pneumoniae): 200 mg/L
MIC (Candida albicans): > 200 mg/L
MIC (Histoplasma capsulatum): > 200 mg/L
MIC (Nannizzia gypsea): > 200 mg/L
MIC [2]: > 200 mg/L
MIC [3]: > 200 mg/L
MIC [4]: 100 mg/L
MIC (Trichophyton rubrum): > 200 mg/L
MIC (Salmonella typhi): > 200 mg/L
MIC (Enterococcus faecalis): 200 mg/L
MIC (Escherichia coli): > 200 mg/L
MIC (Microsporum canis): > 200 mg/L
MIC (Cryptococcus neoformans): 100 mg/L

Cc1cc(OCCCCCCCC[N+](C)(C)Cc2ccc(Br)o2)c(C(C)C)cc1Cl.Cc1ccc(S(=O)(=O)[O-])cc1
MIC (Pseudomonas aeruginosa): 25 mg/L
MIC (Staphylococcus aureus): 100 mg/L
MIC (Klebsiella pneumoniae): 100 mg/L
MIC (Candida albicans): > 200 mg/L
MIC (Histoplasma capsulatum): > 200 mg/L
MIC (Nannizzia gypsea): 200 mg/L
MIC [2]: 100 mg/L
MIC [3]: 200 mg/L
MIC [4]: 25 mg/L
MIC (Trichophyton rubrum): 200 mg/L
MIC (Salmonella typhi): > 200 mg/L
MIC (Enterococcus faecalis): 100 mg/L
MIC (Escherichia coli): > 200 mg/L
MIC (Microsporum canis): 100 mg/L
MIC (Cryptococcus neoformans): 50 mg/L
